EC50, Activity and Kd data for 13 molecules are collected here from ChEMBL document CHEMBL1142220, “Small-molecule synergist of the Wnt/beta-catenin signaling pathway” (Proc Natl Acad Sci U S A, 2007).

Experiment [1] has as its system HEK293. Description: Effect on Wnt/[…] reporter pathway in HEK293 cells expressing super(8X)TOPFlash reporter assessed as luciferase activity in presence of Wnt-3a. It counts as functional, cell-based. The settings on record: Homo sapiens. Summed up: (§1)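 HEK293 cells transfected with Super(8X)TOPFlash reporter plus renilla control; 24 h post-transfection, compound added over a dose range with or without Wnt-3a conditioned medium (1:1 vol/vol to growth medium); firefly luciferase read 36 h later, normalized to renilla; error bars SD.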

Experiment [2] has as its system HEK293. Description: Reduction of super(8X)TOPFlash reporter activity in HEK293 cells at 0.25 uM in presence of Wnt-3a conditional medium relative to control. Type of experiment: functional, Homo sapiens. More on the design: scale not given: the % may be the effect or the level left. The essentials: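 HEK293 cells carrying the Super(8X)TOPFlash luciferase reporter, treated at 0.25 μM in Wnt-3a conditioned medium; reporter luciferase activity compared with DMSO-treated control cells under the same Wnt-3a stimulation.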

Experiment [3] has as its system MDA-MB-231. Nature of the experiment: Inhibition of migration of AMAP1 expressing human MDA-MB-231 cells. Type of experiment: functional, cell-based. The essentials: (§2)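 Modified Boyden chambers, filter underside coated with 5 μg/cm² Matrigel; MDA-MB-231 cells (5,000/well) seeded upper chamber in RPMI1640 with 0.5% BSA plus compound, lower chamber DMEM with 10% FBS; after 12 h, cells on lower side counted by microscopy versus DMSO.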

Experiment [4] has as its system HEK293. Description: Effect on Wnt/[…] reporter pathway in HEK293 cells expressing superFOPFlash reporter plasmid assessed as luciferase activity at 0.11 to 25 uM in presence of Wnt-3a. Type of experiment: functional, cell-based. Particulars: Homo sapiens, 0.011 to 25 uM, in the assay text read “0.011 to 25 uM” for “0.11 to 25 uM”. Summed up: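 SuperFOPFlash reporter (mutated β-catenin/TCF sites) transfected into HEK293 cells; compound 0.011–25 μM given with Wnt-3a conditioned medium 24 h after transfection; luciferase read after 36 h, normalized to renilla.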

Experiment [5] relates to HEK293. Nature of the experiment: Induction of Wnt-3a-induced DKK1 gene expression in HEK293 cells in presence of Wnt-3a. Type of experiment: functional, cell-based. Particulars: Homo sapiens.
Experiment [6] concerns the target ADP-ribosylation factor 6 (Mus musculus) (UniProt P62331). Description: Inhibition of ADP-ribosylation factor 6 activity in mouse NIH3T3 cells assessed as increase in endogenous ARF6-GTP level at 2.5 uM relative to control. It counts as cell-based.
Experiment [7] deals with HEK293. Nature of the experiment: Induction of Wnt-3a-induced Axin2 gene expression in HEK293 cells in presence of Wnt-3a. Type of experiment: functional, cell-based. Particulars: Homo sapiens.
A short description of experiment [8]: Activation of Wnt/[…] pathway in Xenopus embryos assessed as partial double axis formation at 10 uM in presence of XWnt-8 RNA after 24 hrs. Type of experiment: functional. Summed up:
(§3)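 XWnt-8 RNA (0.5 pg) co-injected with 10 nL of 10 μM compound (or 10 nL water) into one ventral blastomere at 16- to 32-cell stage; embryos kept 24 h, then scored for partial versus full double axis formation.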

Experiment [9] relates to HEK293. Nature of the experiment: Effect on Wnt/[…] reporter pathway in HEK293 cells expressing super(8X)TOPFlash reporter plasmid assessed as luciferase activity in presence of recombinant Wnt-3a. It counts as functional, cell-based. Particulars: Homo sapiens.
Experiment [10] is described as follows: Activation of Wnt/[…] pathway in Xenopus embryos assessed as full axis formation at 10 uM in presence of XWnt-8 RNA after 24 hrs. It counts as functional. Summed up:
as §3

Experiment [11] has as its target ADP-ribosylation factor GTPase-activating protein 1, ARFGAP1 (Homo sapiens) (UniProt Q8N6T3). Nature of the experiment: Binding affinity to purified ARFGAP1 by surface plasmon resonance analysis.
Experiment [12] has as its system HEK293. Nature of the experiment: Effect on Wnt/[…] reporter pathway in HEK293 cells expressing super(8X)TOPFlash reporter plasmid assessed as luciferase activity. It counts as functional, Homo sapiens. The essentials:
as §1

For experiment [13], the system named is MDA-MB-231. Description: Inhibition of migration of AMAP1 expressing human MDA-MB-231 cells at 2.5 uM relative to control. It counts as functional. The arrangement: scale not given: the % may be the effect or the level left. Summed up:
as §2

In experiment [14] the target is ADP-ribosylation factor 6 (Mus musculus) (UniProt P62331). Description: Inhibition of ADP-ribosylation factor 6 activity in mouse NIH3T3 cells assessed as increase in endogenous ARF6-GTP level at 1 uM relative to control. Type of experiment: cell-based.
Chain of ADP-ribosylation factor 6 (Mus musculus) (P62331 whole entry): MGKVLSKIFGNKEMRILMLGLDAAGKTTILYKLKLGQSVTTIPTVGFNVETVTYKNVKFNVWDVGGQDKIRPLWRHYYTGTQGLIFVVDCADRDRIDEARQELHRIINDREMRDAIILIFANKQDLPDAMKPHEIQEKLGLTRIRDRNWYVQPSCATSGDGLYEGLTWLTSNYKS
The test system of experiment [15] is HEK293. Description: Effect on Wnt/[…] reporter pathway in HEK293 cells expressing super(8X)TOPFlash reporter assessed as luciferase activity at 2.5 uM in presence of Wnt-3a. It counts as functional, Homo sapiens. The essentials:
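HEK293 cells (20,000/well) reverse-transfected with Super(8X)TOPFlash and pTK-RL (Fugene6), 24 h at 37°C; compound 2.5 μM plus Wnt-3a conditioned medium (1:1 vol/vol) added; Dual-Glo luciferase read 36 h later, fold activation normalized to renilla; mean of three independent data points.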

Activity calls are given as the source filed them. The rule behind the calls is not given here. Some results are limits rather than exact numbers.

Chain of ADP-ribosylation factor GTPase-activating protein 1, ARFGAP1 (Homo sapiens) (Q8N6T3 whole entry, looked up): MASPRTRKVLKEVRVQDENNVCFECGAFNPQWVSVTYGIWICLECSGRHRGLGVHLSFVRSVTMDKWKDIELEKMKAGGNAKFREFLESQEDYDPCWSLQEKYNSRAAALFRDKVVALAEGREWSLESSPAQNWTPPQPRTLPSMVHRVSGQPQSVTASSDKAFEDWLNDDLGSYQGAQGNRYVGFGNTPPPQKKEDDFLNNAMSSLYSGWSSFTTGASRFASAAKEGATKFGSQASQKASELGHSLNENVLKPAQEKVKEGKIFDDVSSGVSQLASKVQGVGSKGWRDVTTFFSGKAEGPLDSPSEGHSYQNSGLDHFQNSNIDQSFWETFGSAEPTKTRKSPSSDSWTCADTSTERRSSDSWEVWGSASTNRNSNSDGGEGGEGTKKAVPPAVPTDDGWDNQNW

In general, EC50 refers to the concentration that produces a half-maximal response. Regarding `OC[C@H](Cc1ccccc1)Nc1nc(Oc2ccc3c(c2)CCC3)nc2c1ncn2Cc1ccccc1`, in the experiment with HEK293 [1], the EC50 is above 7100 nM.

`O=[N+]([O-])c1ccc(C[C@@H](CO)Nc2nc(Oc3ccc4c(c3)CCC4)nc3c2ncn3Cc2ccc(-c3ccccc3)cc2)cc1`: the EC50 in the experiment with HEK293 [1] was 400 nM.

Turning to `[N-]=[N+]=Nc1ccc(C[C@@H](CO)Nc2nc(Oc3ccc4c(c3)CCC4)nc3c2ncn3Cc2ccc(-c3ccccc3)cc2)cc1`, the EC50 in the experiment on HEK293 [1] is 600 nM.

For the molecule `FC(F)(F)c1ccc(Cn2cnc3c(NCCc4ccccc4)nc(Oc4ccc5c(c4)CCC5)nc32)cc1`, the EC50 in the experiment with HEK293 [1] was above 7100 nM.

Turning to `CC1(C)Cc2cc(Oc3nc(NCc4ccccc4)c4ncn(Cc5ccc(-c6ccccc6)cc5)c4n3)ccc2O1`, the EC50 in the experiment on HEK293 [1] stood at 1700 nM.

As for `OC[C@H](Cc1ccccc1)Nc1nc(Oc2cccc3ccccc23)nc2c1ncn2Cc1ccc(-c2ccccc2)cc1`, in the experiment on HEK293 [1], the EC50 stood at 4600 nM.

As to `OC[C@@H](Cc1ccccc1)Nc1nc(Oc2ccc3c(c2)CCC3)nc2c1ncn2Cc1ccc(-c2ccccc2)cc1`, the EC50 with HEK293 [1] is above 7100 nM.

Consider `OC[C@H](Cc1ccccc1)Nc1nc(Oc2cccc(-c3ccccc3)c2)nc2c1ncn2Cc1ccc(-c2ccccc2)cc1`, for which, in the experiment with HEK293 [1], the EC50 came to 3100 nM.

For `O=[N+]([O-])c1ccc(-c2ccc(Cn3cnc4c(N[C@H](CO)Cc5ccccc5)nc(Oc5ccc6c(c5)CCC6)nc43)cc2)cc1`, the EC50 with HEK293 [1] is 1500 nM.

Turning to `C[C@H]1CCC/C=C/[C@@H]2C[C@H](O)C[C@H]2[C@H](O)/C=C/C(=O)O1` [BREFELDIN A], the Activity in the experiment with HEK293 [2] came to 50%.

As a reminder, the Kd is the constant that tells how readily two partners part at equilibrium. As for `OC[C@H](Cc1ccccc1)Nc1nc(Oc2ccc3c(c2)CCC3)nc2c1ncn2Cc1ccc(-c2ccccc2)cc1`, the Activity result in the experiment on MDA-MB-231 [3] is “Dose-dependent effect”; in experiment [8] it was 30.2%; in [10], 20.9%; in the experiment on HEK293 [12], 2; with MDA-MB-231 [13], 80%; in the experiment with HEK293 [15], 200. Moreover, the result in the experiment on HEK293 [4] was inactive. For the same molecule, the outcome (in the experiment with HEK293 [5]; in [6]; in the experiment with HEK293 [7]; in the experiment with HEK293 [9]; in experiment [14]) was Active. Binding in experiment [11] was put at a Kd of 620 nM. Moreover, the EC50 in the experiment with HEK293 [1] came to 500 nM.

As for `OC[C@H](Cc1ccccc1)Nc1nc(NCc2ccc3c(c2)OCO3)nc2c1ncn2Cc1ccc(-c2ccccc2)cc1`, in the experiment on HEK293 [1], the EC50 was above 7100 nM.

Consider `OC[C@H](Cc1ccccc1)Nc1nc(Nc2cccc3ccccc23)nc2c1ncn2Cc1ccc(-c2ccccc2)cc1`, for which the EC50 in the experiment on HEK293 [1] was above 7100 nM.
